Measured values reported in ChEMBL document CHEMBL1144220, “Screening helix-threading peptides for RNA binding using a thiazole orange displacement assay” (Bioorg Med Chem, 2008).
Square brackets hold non-standard residues; d marks the D form. Peptide text beside a SMILES is read from it. * marks the point of attachment. X1 = C=CCc1ccc(-c2cc(Nc3ccc(CN)cc3)c3cccc(C(=O)*)c3n2)cc1; X2 = C=CCc1ccc(-c2cc(Nc3ccccc3)c3cccc(C(=O)*)c3n2)cc1; AllylGly = C=CC[C@H](N)C(=O)O; Dap = NC[C@H](N)C(=O)O

Assays:
RNA A (synthetic) = test: Binding affinity to RNA A by quantitative ribonuclease V1 footprinting assay
[1] = Displacement of thiazole orange from RNA A by fluorescent intercalator displacement assay
In short: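 Pre-formed complex of RNA A (100 nM) with thiazole orange (50 nM), in 50 mM Bis-Tris·HCl pH 7.0, 100 mM NaCl, 10 mM MgCl2, 15 min. Added to a peptide titration and held ~15 min at 25 °C. Fluorescence read at ex 485 / em 535 nm, minus dye-only background. […] Three independent runs, mean ± SD.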

Structure (SMILES): NCCCC[C@@H]1NC(=O)[C@H](CN)NC(=O)c2cccc3c(Nc4ccc(CN)cc4)cc(nc23)-c2ccc(cc2)C/C=C/C[C@@H](C(N)=O)NC(=O)CNC1=O
- Binding affinity (RNA A (synthetic)): 0.05 µM
- Kd [1]: 0.22 µM

Structure (SMILES): N=C(N)NCCC[C@@H]1NC(=O)c2cccc3c(Nc4ccccc4)cc(nc23)-c2ccc(cc2)C/C=C/C[C@@H](C(N)=O)NC(=O)[C@H](CC(N)=O)NC(=O)[C@H](CC(N)=O)NC1=O
- Kd [1]: 1.4 µM

Structure (SMILES): CC(C)C[C@H]1NC(=O)[C@H](CCCNC(=N)N)NC(=O)c2cccc3c(Nc4ccccc4)cc(nc23)-c2ccc(cc2)C/C=C/C[C@@H](C(N)=O)NC(=O)[C@@H](CC(C)C)NC1=O
- Kd [1]: 10.1 µM

Structure (SMILES): C=CCc1ccc(-c2cc(Nc3ccccc3)c3cccc(C(=O)N[C@@H](CCCNC(=N)N)C(=O)N[C@H](CC(C)C)C(=O)N[C@H](CC(C)C)C(=O)N[C@@H](CC=C)C(N)=O)c3n2)cc1
- Kd [1]: > 30 µM

Structure (SMILES): CC(C)C[C@@H]1NC(=O)[C@H](CCCNC(=N)N)NC(=O)c2cccc3c(Nc4ccccc4)cc(nc23)-c2ccc(cc2)C/C=C/C[C@@H](C(N)=O)NC(=O)[C@H](CC(N)=O)NC1=O
- Kd [1]: 6.2 µM

Structure (SMILES): CC(C)C[C@@H]1NC(=O)[C@H](CC(N)=O)NC(=O)[C@H](CCCNC(=N)N)NC(=O)c2cccc3c(Nc4ccccc4)cc(nc23)-c2ccc(cc2)C/C=C/C[C@@H](C(N)=O)NC1=O
- Kd [1]: 18.9 µM

Structure (SMILES): NC[C@H]1O[C@H](O[C@H]2[C@H](O)[C@@H](O[C@H]3O[C@H](CO)[C@@H](O)[C@H](N)[C@H]3O)[C@H](N)C[C@@H]2N)[C@H](O)[C@@H](O)[C@@H]1O [KANAMYCIN]
- Kd [1]: > 100 µM

Structure (SMILES): C=CCc1ccc(-c2cc(Nc3ccccc3)c3cccc(C(=O)N[C@@H](CCCNC(=N)N)C(=O)N[C@@H](CC(C)C)C(=O)N[C@@H](CC(C)C)C(=O)N[C@@H](CC=C)C(N)=O)c3n2)cc1
- Kd [1]: > 30 µM

Structure (SMILES): CC(C)[C@H](NC(=O)[C@H](CO)NC(=O)CCCN)C(=O)NCc1ccc(Nc2ccnc3c(C(=O)N[C@@H](CCCNC(=N)N)C(N)=O)cccc23)cc1
- Binding affinity (RNA A (synthetic)): 3.3 µM
- Kd [1]: 13.2 µM

Structure (SMILES): N=C(N)NCCC[C@@H]1NC(=O)c2cccc3c(Nc4ccccc4)cc(nc23)-c2ccc(cc2)C/C=C/C[C@@H](C(N)=O)NC(=O)[C@@H](CC(N)=O)NC(=O)[C@@H](CC(N)=O)NC1=O
- Kd [1]: 13.4 µM

Structure (SMILES): N=C(N)NCCC[C@@H]1NC(=O)c2cccc3c(Nc4ccccc4)cc(nc23)-c2ccc(cc2)C/C=C/C[C@@H](C(N)=O)NC(=O)CNC(=O)[C@H](CCCCN)NC1=O
- Kd [1]: 0.35 µM

Structure (SMILES): NCCCC[C@H]1NC(=O)[C@@H](Cc2ccccc2)NC(=O)[C@H](CN)NC(=O)c2cccc3c(Nc4ccc(CN)cc4)cc(nc23)-c2ccc(cc2)C/C=C/C[C@@H](C(N)=O)NC1=O
- Binding affinity (RNA A (synthetic)): 8.6 µM
- Kd [1]: 4.4 µM

Structure (SMILES): N=C(N)NCCC[C@@H]1NC(=O)c2cccc3c(Nc4ccccc4)cc(nc23)-c2ccc(cc2)C/C=C/C[C@@H](C(N)=O)NC1=O
- Kd [1]: 3.6 µM

Structure (SMILES): C=CCc1ccc(-c2cc(Nc3ccccc3)c3cccc(C(=O)N[C@@H](CCCNC(=N)N)C(=O)N[C@@H](CC(N)=O)C(=O)N[C@@H](CC(N)=O)C(=O)N[C@@H](CC=C)C(N)=O)c3n2)cc1 (X2-RNN[AllylGly]-NH2)
- Kd [1]: 14.2 µM

Structure (SMILES): NC[C@@H]1O[C@H](O[C@H]2[C@@H](O)[C@H](O[C@H]3[C@@H](O)[C@H](N)C[C@H](N)[C@H]3O[C@H]3O[C@H](CN)[C@@H](O)[C@H](O)[C@H]3N)O[C@@H]2CO)[C@H](N)[C@@H](O)[C@@H]1O
- Kd [1]: > 60 µM

Structure (SMILES): NCCCC[C@H]1NC(=O)[C@H](Cc2ccccc2)NC(=O)[C@H](CN)NC(=O)c2cccc3c(Nc4ccc(CN)cc4)cc(nc23)-c2ccc(cc2)C/C=C/C[C@@H](C(N)=O)NC1=O
- Binding affinity (RNA A (synthetic)): 2.3 µM
- Kd [1]: 2.7 µM

Structure (SMILES): C=CCc1ccc(-c2cc(Nc3ccc(CN)cc3)c3cccc(C(=O)N[C@@H](CN)C(=O)N[C@@H](CCCCN)C(=O)NCC(=O)N[C@@H](CC=C)C(N)=O)c3n2)cc1 (X1-[Dap]KG[AllylGly]-NH2)
- Binding affinity (RNA A (synthetic)): 0.33 µM
- Kd [1]: 0.71 µM

Structure (SMILES): NCCCC[C@H]1NC(=O)CNC(=O)[C@H](CN)NC(=O)c2cccc3c(Nc4ccc(CN)cc4)cc(nc23)-c2ccc(cc2)C/C=C/C[C@@H](C(N)=O)NC1=O
- Binding affinity (RNA A (synthetic)): 0.27 µM
- Activity [1]: 96%
- Kd [1]: 0.6 µM

Structure (SMILES): N=C(N)NCCC[C@@H]1NC(=O)c2cccc3c(Nc4ccccc4)cc(nc23)-c2ccc(cc2)C/C=C/C[C@@H](C(N)=O)NC(=O)CNC1=O
- Kd [1]: 3.9 µM

Structure (SMILES): CC(C)C[C@@H]1NC(=O)[C@H](CC(C)C)NC(=O)[C@H](CCCNC(=N)N)NC(=O)c2cccc3c(Nc4ccccc4)cc(nc23)-c2ccc(cc2)C/C=C/C[C@@H](C(N)=O)NC1=O
- Kd [1]: > 30 µM
